Test results as given in ChEMBL document CHEMBL1154075, “Synthesis and biological evaluation of (11)C-labeled beta-galactosyl triazoles as potential PET tracers for in vivo LacZ reporter gene imaging” (Bioorg Med Chem, 2009).
pKi: −log10 of the molar value. “And” between values parts separate entries of the source, which are not always exact repeats. Identical values can stand only once.

Key:
[1] = Octanol-phosphate buffer partition coefficient, log P of the compound; assay type: physicochemical
In short: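 About 555 kBq of purified tracer was added to 2 mL n-octanol and 2 mL 0.025 M sodium phosphate pH 7.4. The mixture was vortexed 2 min at room temperature and centrifuged 5 min at 1837 g. Aliquots of each phase were weighed and gamma counted. P was taken as cpm/mL in octanol over cpm/mL in buffer, after density correction. At least triplicate.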

[2] = Biodistribution in NMRI mouse urine at 37 MBq/ml, iv after 2 mins; assay type: ADME, organism-based; conditions: in vivo
In short: (§1)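 Male NMRI mice under isoflurane received 0.1 mL of about 37 MBq/mL tracer iv in saline (ethanol <10%). Decapitated at 2 or 60 min, n = 4 per time point. Radioactivity counted in a NaI(Tl) well counter and expressed as %ID, i.e. cpm in organ over total cpm recovered. Mean ± SD.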

[3] = system: Kidney; assay: Biodistribution in NMRI mouse kidney assessed per gram of tissue at 37 MBq/ml, iv after 2 mins; assay type: ADME, organism-based; conditions: in vivo
In short: (§2)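 Male NMRI mice (35–45 g), isoflurane-anaesthetised (2.5% in O2), given 0.1 mL tracer at about 37 MBq/mL in 0.9% NaCl (ethanol <10%) via tail vein. Killed by decapitation at 2 or 60 min p.i., n = 4 per time point. Blood and organs weighed, gamma counted and background corrected. Expressed as %ID/g; blood mass taken as 7% of body mass. Mean ± SD.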

[4] = system: Liver; assay: Biodistribution in NMRI mouse liver assessed per gram of tissue at 37 MBq/ml, iv after 2 mins; assay type: ADME, organism-based; conditions: in vivo; in short: as §2
[5] = system: Stomach; assay: Biodistribution in NMRI mouse stomach assessed per gram of tissue at 37 MBq/ml, iv after 2 mins; assay type: ADME, organism-based; conditions: in vivo; in short: as §2
[6] = Biodistribution in NMRI mouse carcass at 37 MBq/ml, iv after 2 mins; assay type: ADME, organism-based; conditions: in vivo; in short: as §1
[7] = Biodistribution in NMRI mouse urine at 37 MBq/ml, iv after 60 mins; assay type: ADME, organism-based; conditions: in vivo, 1 h; in short: as §1
[8] = system: Kidney; assay: Biodistribution in NMRI mouse kidney assessed per gram of tissue at 37 MBq/ml, iv after 60 mins; assay type: ADME, organism-based; conditions: in vivo, 1 h; in short: as §2
[9] = system: Liver; assay: Biodistribution in NMRI mouse liver assessed per gram of tissue at 37 MBq/ml, iv after 60 mins; assay type: ADME, organism-based; conditions: in vivo, 1 h; in short: as §2
[10] = Biodistribution in NMRI mouse spleen + pancreas assessed per gram of tissue at 37 MBq/ml, iv after 60 mins; assay type: ADME, organism-based; conditions: in vivo, 1 h; in short: as §2
[11] = system: Stomach; assay: Biodistribution in NMRI mouse stomach assessed per gram of tissue at 37 MBq/ml, iv after 60 mins; assay type: ADME, organism-based; conditions: in vivo, 1 h; in short: as §2
[12] = system: Brain; assay: Biodistribution in NMRI mouse brain assessed per gram of tissue at 37 MBq/ml, iv after 60 mins; assay type: ADME, organism-based; conditions: in vivo, 1 h; in short: as §2
[13] = Biodistribution in NMRI mouse carcass at 37 MBq/ml, iv after 60 mins; assay type: ADME, organism-based; conditions: in vivo, 1 h; in short: as §1
[14] = system: Plasma; assay: Metabolic stability in NMRI mouse plasma assessed as drug recovery at 18 MBq, iv after 30 mins by RP-HPLC; assay type: ADME, organism-based; conditions: in vivo, 0.5 h
In short: (§3)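 NMRI mice under isoflurane received about 18 MBq tracer iv and were decapitated at 10 or 30 min, n = 2. Plasma was separated from heparinised blood by centrifugation; urine was taken at 30 min by bladder voiding and mixed with authentic compound. Both were analysed by gradient RP-HPLC, fractions gamma counted, and intact tracer was expressed as % of recovered radioactivity.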

[15] = Metabolic stability in NMRI mouse urine assessed as drug recovery at 18 MBq, iv after 30 mins by RP-HPLC; assay type: ADME, organism-based; conditions: in vivo, 0.5 h; in short: as §3
[16] = system: HEK293; assay: Drug uptake in human HEK293 cells assessed as radioactivity after 120 mins; assay type: ADME, cell-based; conditions: hek293, 2 h
In short: (§4)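 293T cells were lentivirally transduced with LacZ or, as control, VZV-tk, and kept in DMEM/10% FCS with 1 µg/mL puromycin. 200,000 cells per well were seeded and used after 24 h. Cells received fresh medium with 1.1 MBq tracer per well for 30–120 min at 37 °C, 5% CO2. After ice-cold PBS washes, cells were lysed; lysate and supernatant were gamma counted. Result is % radioactivity in the cell fraction, triplicate means.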

[17] = molecular target: Beta-galactosidase (Escherichia coli) (UniProt P00722); assay: Inhibition of beta-galactosidase
Sequence of Beta-galactosidase (Escherichia coli) (UniProt P00722) (P00722 whole entry, looked up): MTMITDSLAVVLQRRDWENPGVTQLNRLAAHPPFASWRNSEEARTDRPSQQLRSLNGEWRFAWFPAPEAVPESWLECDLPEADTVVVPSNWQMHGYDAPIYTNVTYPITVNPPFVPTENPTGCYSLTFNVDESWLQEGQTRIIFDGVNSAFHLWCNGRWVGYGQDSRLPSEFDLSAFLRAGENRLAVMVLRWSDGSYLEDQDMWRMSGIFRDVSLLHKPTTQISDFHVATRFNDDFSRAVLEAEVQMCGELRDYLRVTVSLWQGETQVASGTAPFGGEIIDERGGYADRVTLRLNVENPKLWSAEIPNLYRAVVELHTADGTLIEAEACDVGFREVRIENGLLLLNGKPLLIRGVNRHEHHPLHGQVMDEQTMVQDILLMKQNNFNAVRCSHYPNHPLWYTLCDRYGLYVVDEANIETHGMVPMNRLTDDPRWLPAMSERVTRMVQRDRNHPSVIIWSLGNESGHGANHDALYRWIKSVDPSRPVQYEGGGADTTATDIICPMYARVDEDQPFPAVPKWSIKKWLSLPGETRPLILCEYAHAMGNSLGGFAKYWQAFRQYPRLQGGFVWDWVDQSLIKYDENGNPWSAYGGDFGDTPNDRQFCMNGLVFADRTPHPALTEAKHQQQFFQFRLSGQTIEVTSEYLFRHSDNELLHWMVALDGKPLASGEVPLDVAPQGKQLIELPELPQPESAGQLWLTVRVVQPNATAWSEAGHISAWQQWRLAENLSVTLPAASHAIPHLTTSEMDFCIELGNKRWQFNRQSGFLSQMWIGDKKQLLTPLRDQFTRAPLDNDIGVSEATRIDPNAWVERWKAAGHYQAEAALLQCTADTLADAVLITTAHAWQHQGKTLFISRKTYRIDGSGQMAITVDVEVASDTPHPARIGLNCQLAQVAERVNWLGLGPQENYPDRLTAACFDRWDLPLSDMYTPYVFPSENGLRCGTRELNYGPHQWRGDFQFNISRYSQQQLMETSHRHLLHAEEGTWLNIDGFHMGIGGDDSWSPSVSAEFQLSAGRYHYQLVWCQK

[18] = system: Blood; assay: Biodistribution in NMRI mouse blood assessed per gram of tissue at 37 MBq/ml, iv after 2 mins; assay type: ADME, organism-based; conditions: in vivo; in short: as §2
[19] = system: Blood; assay: Biodistribution in NMRI mouse blood assessed per gram of tissue at 37 MBq/ml, iv after 60 mins; assay type: ADME, organism-based; conditions: in vivo, 1 h; in short: as §2
[20] = system: HEK293; assay: Drug uptake in human HEK293 cells assessed as radioactivity after 30 mins; assay type: ADME, cell-based; conditions: hek293, 0.5 h; in short: as §4
[21] = molecular target: Beta-galactosidase (Escherichia coli) (UniProt Q8VNN2); assay: Inhibition of Escherichia coli beta-galactosidase assessed as substrate hydrolysis at 1 mg/ml after 15 mins by competitive binding assay in presence of ONPG; parameters: scale not given: the % may be the effect or the level left; conditions: tested as the 11C-labelled form
Sequence of Beta-galactosidase (Escherichia coli) (UniProt Q8VNN2) (Q8VNN2 whole entry, looked up): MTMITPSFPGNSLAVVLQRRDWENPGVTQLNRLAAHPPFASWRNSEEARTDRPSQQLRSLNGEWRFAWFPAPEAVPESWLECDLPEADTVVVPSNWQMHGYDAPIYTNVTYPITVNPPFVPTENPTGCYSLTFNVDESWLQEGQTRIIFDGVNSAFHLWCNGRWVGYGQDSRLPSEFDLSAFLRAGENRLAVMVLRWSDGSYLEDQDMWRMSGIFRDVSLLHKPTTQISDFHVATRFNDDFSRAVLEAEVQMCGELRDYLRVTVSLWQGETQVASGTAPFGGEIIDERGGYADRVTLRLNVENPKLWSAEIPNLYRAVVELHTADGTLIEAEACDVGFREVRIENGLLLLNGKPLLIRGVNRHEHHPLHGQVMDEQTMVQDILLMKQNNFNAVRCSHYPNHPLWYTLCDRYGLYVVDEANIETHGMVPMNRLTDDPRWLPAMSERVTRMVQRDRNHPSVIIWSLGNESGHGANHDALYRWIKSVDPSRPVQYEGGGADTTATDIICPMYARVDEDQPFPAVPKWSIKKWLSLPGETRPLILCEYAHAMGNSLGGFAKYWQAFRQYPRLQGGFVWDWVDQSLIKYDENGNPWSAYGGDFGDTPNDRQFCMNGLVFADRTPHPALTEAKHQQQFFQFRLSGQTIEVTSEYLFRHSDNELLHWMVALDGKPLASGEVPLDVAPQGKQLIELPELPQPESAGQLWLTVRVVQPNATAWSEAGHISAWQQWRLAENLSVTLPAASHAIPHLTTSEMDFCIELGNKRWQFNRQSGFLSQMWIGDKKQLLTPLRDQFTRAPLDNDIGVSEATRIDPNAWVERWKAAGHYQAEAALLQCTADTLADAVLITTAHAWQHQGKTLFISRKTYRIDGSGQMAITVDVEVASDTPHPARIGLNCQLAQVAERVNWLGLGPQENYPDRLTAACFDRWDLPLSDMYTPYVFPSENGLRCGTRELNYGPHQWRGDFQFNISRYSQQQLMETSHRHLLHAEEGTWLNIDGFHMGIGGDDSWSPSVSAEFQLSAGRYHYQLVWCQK
In short: (§5)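 E. coli β-gal (10 U, 149 U/mg) was incubated at 37 °C with 1 mg/mL triazole in HEPES pH 7.0 (120 mM) containing 4 mM MgSO4 and 180 mM NaCl. ONPG (1 mg in 1 mL HEPES solution) was then added. Samples taken 15 and 90 min later were analysed by RP-HPLC with UV detection.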

[22] = molecular target: Beta-galactosidase (Escherichia coli) (UniProt Q8VNN2); assay: Inhibition of Escherichia coli beta-galactosidase assessed as substrate hydrolysis at 1 mg/ml after 90 mins by competitive binding assay in presence of ONPG; parameters: scale not given: the % may be the effect or the level left; conditions: tested as the 11C-labelled form; in short: as §5

logP [1]	Drug uptake [2]	Drug uptake [3]	Drug uptake [4]	Drug uptake [5]	Drug uptake [6]	Drug uptake [7]	Drug uptake [8]	Drug uptake [9]	Drug uptake [10]	Drug uptake [11]	Drug uptake [12]	Drug uptake [13]	Stability [14]	Stability [15]	Drug uptake [16]	Compound	also measured
-0.1	3.1 %ID	16.1 %ID and 19.3 %ID	18.7 %ID and 8.7 %ID	0.9 %ID and 1.5 %ID	38.1 %ID	47.5 %ID	4 %ID and 4.4 %ID	13.4 %ID and 6.3 %ID	0.6 %ID and 1.7 %ID	0.9 %ID and 1.4 %ID	0 %ID and 0.3 %ID	19.6 %ID	Stable	Stable	0.4%	[11CH3]Oc1ccc(-c2cn([C@@H]3O[C@H](CO)[C@H](O)[C@H](O)[C@H]3O)nn2)cc1	
																OC[C@H]1O[C@@H](n2cc(-c3ccccc3)nn2)[C@H](O)[C@@H](O)[C@H]1O	pKi [17]: 3.48
1.4	0.1 %ID	7.2 %ID and 5.7 %ID	12.1 %ID and 25.8 %ID	1.1 %ID and 0.9 %ID	34.3 %ID	2.8 %ID	1 %ID and 1.4 %ID	7.1 %ID and 3.4 %ID	0.4 %ID and 1.2 %ID	0.4 %ID and 0.2 %ID	0 %ID and 0.2 %ID	12.2 %ID	Stable	Stable	1.4%	[11CH3]Oc1ccc2cc(-c3cn([C@@H]4O[C@H](CO)[C@H](O)[C@H](O)[C@H]4O)nn3)ccc2c1	Drug uptake [18]: 50.9 %ID and 18.6 %ID; Drug uptake [19]: 4.2 %ID and 1.6 %ID; Drug uptake [20]: 0.6%
																COc1ccc(-c2cn([C@@H]3O[C@H](CO)[C@H](O)[C@H](O)[C@H]3O)nn2)cc1	Activity [21]: 40%; Activity [22]: 70%
